According to ChEMBL document CHEMBL3045523, “The limonoids and their antitobacco mosaic virus (TMV) activities from Munronia unifoliolata Oliv” (J Agric Food Chem, 2012):
Converted amounts (≈) assume the structure as drawn. Each block holds one compound with its values, some of them ahead of it.

Columns and labels:
[1] = tested on: Tobacco mosaic virus; experiment: Inhibition of Tobacco mosaic virus (TMV) infection in Nicotiana glutinosa assessed as infection inhibition rate at 30 ug/ml after 3 to 4 days by half-leaf method; type: functional
Method in brief: (§1)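 Half-leaf protective assay on Nicotiana glutinosa local-lesion host at the 4–5 leaf stage. TMV U1, purified and diluted to 30 μg/mL in 0.01 M PBS, was mixed with compound solution (DMSO stock diluted in water) for 30 min. The mix was rubbed onto the left leaf half, with virus plus DMSO on the right half. Local lesions were counted 3–4 days later; three repetitions.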

[2] = tested on: Tobacco mosaic virus; experiment: Inhibition of Tobacco mosaic virus (TMV) infection in Nicotiana glutinosa at 200 ug/ml after 3 to 4 days by half-leaf method; type: functional
Method in brief: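 Curative half-leaf test on N. glutinosa. Leaves were mechanically inoculated with purified TMV U1 (30 μg/mL). After 2 h, compound (DMSO stock in water) was applied to the left half and DMSO to the right half. Lesions were counted after 3–4 days. Values are mean ± SD, n = 3.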

[3] = tested on: Tobacco mosaic virus; experiment: Inhibition of Tobacco mosaic virus (TMV) infection in Nicotiana tabacum cv. K326 at 30 ug/ml by DAS-ELISA method; type: functional
Method in brief: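 Leaf-disk test in N. tabacum cv. K326. Leaves were inoculated with TMV (30 μg/mL), and 1 cm disks were cut after 72 h. Disks were floated on compound, DMSO (negative) or mock solutions at 28 °C for 48 h. Virus in disks was measured by DAS-ELISA at OD405 against a TMV standard curve (0.23–3.75 μg/mL). Inhibition = (1 − treated/negative-control TMV) × 100%.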

[4] = tested on: Tobacco mosaic virus; experiment: Inhibition of Tobacco mosaic virus (TMV) infection in Nicotiana glutinosa assessed as infection inhibition rate at 25 ug/ml after 3 to 4 days by half-leaf method; type: functional; method in brief: as §1
[5] = tested on: Tobacco mosaic virus; experiment: Inhibition of Tobacco mosaic virus (TMV) infection in Nicotiana glutinosa assessed as infection inhibition rate at 5 ug/ml after 3 to 4 days by half-leaf method; type: functional; method in brief: as §1
[6] = tested on: Tobacco mosaic virus; experiment: Inhibition of Tobacco mosaic virus (TMV) infection in Nicotiana glutinosa assessed as infection inhibition rate at 10 ug/ml after 3 to 4 days by half-leaf method; type: functional; method in brief: as §1
[7] = tested on: Tobacco mosaic virus; experiment: Inhibition of Tobacco mosaic virus (TMV) infection in Nicotiana glutinosa after 3 to 4 days by half-leaf method; type: functional, organism-based; method in brief: as §1
[8] = tested on: Tobacco mosaic virus; experiment: Inhibition of Tobacco mosaic virus (TMV) infection in Nicotiana glutinosa assessed as infection inhibition rate at 15 ug/ml after 3 to 4 days by half-leaf method; type: functional; method in brief: as §1
[9] = tested on: Tobacco mosaic virus; experiment: Inhibition of Tobacco mosaic virus (TMV) infection in Nicotiana glutinosa assessed as infection inhibition rate at 20 ug/ml after 3 to 4 days by half-leaf method; type: functional; method in brief: as §1

Compound: CC(=O)O[C@H]1C[C@@H](OC(C)=O)[C@@]2(C)CO[C@H]3[C@@H](O)[C@@]4(C)C5=CC[C@@H](c6ccoc6)[C@]5(C)CC[C@@H]4[C@]1(C)[C@@H]32 [DIACETYLVILASININ]
inhibition at 30 µg/mL [1]: 14.6%
inhibition at 200 µg/mL [2]: 17.2%

Compound: C=C1[C@@H]([C@@]2(C)C=CC(=O)O[C@](C)(COC(C)=O)[C@@H]2CC(=O)OC)[C@@H](OC=O)[C@H](OC(=O)[C@H](O)[C@H](C)CC)[C@@]2(C)[C@@H](c3ccoc3)C[C@H]3O[C@]132 [MOMBASOL]
inhibition at 30 µg/mL [1]: 25.9%
inhibition at 30 µg/mL [3]: 39.3%
inhibition at 200 µg/mL [2]: 27.7%

IC50 [7]: 28.3 µg/mL (≈ 44 µM)
Compound: CCC(C)C(O)C(=O)O[C@H]1C[C@H]2[C@](C)(C3=CC[C@@H](c4ccoc4)[C@@]31C)[C@H](OC(C)=O)C[C@H]1C(C)(C)OC(=O)C[C@H](OC(C)=O)[C@@]12C (stereo partly specified) [MUNRONOID K]
inhibition at 30 µg/mL [1]: 51.9%
inhibition at 30 µg/mL [3]: 67.2%
inhibition at 25 µg/mL [4]: 45.7%
inhibition at 5 µg/mL [5]: 6.5%
inhibition at 200 µg/mL [2]: 55.6%
inhibition at 10 µg/mL [6]: 18.7%
inhibition at 15 µg/mL [8]: 28.6%
inhibition at 20 µg/mL [9]: 38.7%

IC50 [7]: 34.6 µg/mL (≈ 60.6 µM)
Compound: CC(=O)O[C@H]1C[C@H]2[C@](C)(C3=CC[C@@H](c4ccoc4)[C@@]31C)[C@H](OC(C)=O)C[C@H]1C(C)(C)OC(=O)C[C@H](OC(C)=O)[C@@]12C [MUNRONOID L]
inhibition at 30 µg/mL [1]: 47.7%
inhibition at 30 µg/mL [3]: 54.4%
inhibition at 25 µg/mL [4]: 43.9%
inhibition at 5 µg/mL [5]: 4.4%
inhibition at 200 µg/mL [2]: 34.6%
inhibition at 10 µg/mL [6]: 15.3%
inhibition at 15 µg/mL [8]: 25.7%
inhibition at 20 µg/mL [9]: 35.8%

IC50 [7]: 37 µg/mL (≈ 60.6 µM)
Compound: CC(=O)O[C@H]1C[C@H]2[C@](C)(C3=CC[C@@H](c4ccoc4)[C@@]31C)[C@H](OC(=O)C=C(C)C)C[C@H]1C(C)(C)OC(=O)C[C@H](OC(C)=O)[C@@]12C [MUNRONOID M]
inhibition at 30 µg/mL [1]: 45.4%
inhibition at 30 µg/mL [3]: 45.7%
inhibition at 25 µg/mL [4]: 42.9%
inhibition at 200 µg/mL [2]: 29.3%
inhibition at 10 µg/mL [6]: 11.5%
inhibition at 15 µg/mL [8]: 22.6%
inhibition at 20 µg/mL [9]: 33.5%

IC50 [7]: 27.9 µg/mL (≈ 46.6 µM)
Compound: C/C=C(\C)C(=O)O[C@H]1C[C@@H](OC(C)=O)[C@@]2(C)CO[C@H]3[C@@H](O)[C@@]4(C)C5=C[C@@H](O)[C@@H](c6ccoc6)[C@]5(C)[C@@H](OC)C[C@@H]4[C@]1(C)[C@@H]32 [MUNRONOID N]
inhibition at 30 µg/mL [1]: 52%
inhibition at 30 µg/mL [3]: 30.2%
inhibition at 25 µg/mL [4]: 44.6%
inhibition at 5 µg/mL [5]: 8.3%
inhibition at 200 µg/mL [2]: 24.5%
inhibition at 10 µg/mL [6]: 16.5%
inhibition at 15 µg/mL [8]: 26.4%
inhibition at 20 µg/mL [9]: 37.9%

Compound: C=C1[C@@H]([C@@]2(C)C=CC(=O)OC(C)(C)[C@@H]2CC(=O)OC)[C@@H](OC(C)=O)[C@H](OC(C)=O)[C@@]2(C)[C@H](C3=CC(=O)OC3)C[C@H]3O[C@]132 [MUNRONOID O]
inhibition at 30 µg/mL [1]: 64.2%
inhibition at 30 µg/mL [3]: 64.2%
inhibition at 25 µg/mL [4]: 51.4%
inhibition at 5 µg/mL [5]: 11.2%
inhibition at 200 µg/mL [2]: 50.2%
inhibition at 10 µg/mL [6]: 24.6%
IC50 [7]: 22.2 µg/mL (≈ 37.8 µM)
inhibition at 15 µg/mL [8]: 33.4%
inhibition at 20 µg/mL [9]: 42.8%

Compound: CNCC(=O)N[C@@H](CO)C(=O)N[C@H]1[C@H](O)[C@@H](O)[C@H](n2ccc(N)nc2=O)O[C@@H]1C(N)=O [NINGNANMYCIN]
inhibition at 30 µg/mL [1]: 42.6%
inhibition at 30 µg/mL [3]: 56.5%
inhibition at 25 µg/mL [4]: 38.3%
inhibition at 200 µg/mL [2]: 42.1%
inhibition at 10 µg/mL [6]: 25%
IC50 [7]: 52.1 µg/mL (≈ 117 µM)
inhibition at 15 µg/mL [8]: 30.3%
inhibition at 20 µg/mL [9]: 32.1%

IC50 [7]: 22.3 µg/mL (≈ 39.1 µM)
Compound: C=C1[C@@H]([C@@]2(C)C=CC(=O)OC(C)(C)[C@@H]2CC(=O)OC)[C@@H](OC(C)=O)[C@H](OC(C)=O)[C@@]2(C)[C@@H](c3ccoc3)C[C@H]3O[C@]132 [NYMANIA]
inhibition at 30 µg/mL [1]: 58%
inhibition at 30 µg/mL [3]: 55.4%
inhibition at 25 µg/mL [4]: 49.8%
inhibition at 5 µg/mL [5]: 8.3%
inhibition at 200 µg/mL [2]: 39.2%
inhibition at 10 µg/mL [6]: 19.6%
inhibition at 15 µg/mL [8]: 29.8%
inhibition at 20 µg/mL [9]: 40.2%
